Where “and” joins values, the source holds several entries; their conditions need not be identical. Equal entries are not always repeated. Each block holds one molecule with its values, some of them ahead of it. Calls of active or inactive are those of the source. The rule behind the calls is not given here.
Tests used:
[1] = test system: Nucleic Acid; test: (§1) Compound was evaluated for the association constant to an isolated site of DNA; format: nucleic-acid assay; set-up: unit not given here; settings: Bos taurus
[2] = test system: Nucleic Acid; test: Compound was evaluated for the binding parameter by determining the number of nucleotides occluded by a bound angelicin (n); format: nucleic-acid assay; settings: Bos taurus
[3] = test system: Nucleic Acid; test: (§2) Compound was evaluated for the frequency of the binding site that is the number of molecules bound to every nucleotide (1/n); format: nucleic-acid assay; settings: Bos taurus
[4] = test system: Nucleic Acid; test: Compound was evaluated for the binding parameter by determining rate constant; format: nucleic-acid assay; settings: Bos taurus
[5] = species: Mus musculus; test: Compound was evaluated for 50% inhibition of DNA synthesis in Ehrlich ascites tumor cells by irradiation (365 nM) at 1.9 x 10e -5M incubated with [3H]thymidine at 37 degree C (p 0.05); format: functional
How it was run: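 Ehrlich ascites tumor cells (2×10^7 cells/mL in Hanks' solution) are irradiated on ice with the compound present, using an HPW 125 lamp at 20 cm. 2×10^6 cells are then pulsed with 1 μCi [3H]thymidine for 15 min at 37 °C. TCA-insoluble counts are taken as % of untreated controls, at least duplicates per dose. UV-A dose for 50% inhibition is derived by probit analysis.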

[6] = species: Bos taurus; test: as §2
[7] = species: Bos taurus; test: as §1
[8] = Percentage of clearance of psoriatic lesions by the compound at dose of 4 J/cm e2 ultraviolet-A radiation; format: ADME, organism-based; settings: in vivo
How it was run: (§3)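 Psoriasis patients, with 4×4 cm skin areas per treatment. Ethanolic solution (0.1% w/v) is applied topically to 5 μg/cm² and left to evaporate. After 20 min, the area is irradiated with a UV-A fluorescent PUVA lamp. Starting dose is 2.5 J/cm², increased up to 13 J/cm² by skin tolerance. Control areas get compound without UV-A, or UV-A alone.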

[9] = Percentage of clearance of psoriatic lesions by the compound at dose of 6 J/cm e2 ultraviolet-A radiation; format: ADME, organism-based; settings: in vivo; how it was run: as §3
[10] = Percentage of clearance of psoriatic lesions by the compound at dose of 8 J/cm e2 ultraviolet-A radiation; format: ADME, organism-based; settings: in vivo; how it was run: as §3
[11] = Percentage of clearance of psoriatic lesions by 8-methoxypsoralen (8-MOP) for comparison at dose of 10 J/cm e2 ultraviolet-A radiation; format: ADME, organism-based; settings: in vivo; how it was run: as §3
[12] = Percentage of clearance of psoriatic lesions by 8-methoxypsoralen (8-MOP) for comparison at dose of 6 J/cm e2 ultraviolet-A radiation; format: ADME, organism-based; settings: in vivo; how it was run: as §3
[13] = Percentage of clearance of psoriatic lesions by 8-methoxypsoralen (8-MOP) for comparison at dose of 8 J/cm e2 ultraviolet-A radiation; format: ADME, organism-based; settings: in vivo; how it was run: as §3
[14] = species: Homo sapiens; test: Number of treatments at dose of 10 J/cm e2 ultraviolet-A radiation; format: functional; how it was run: as §3
[15] = species: Homo sapiens; test: Number of treatments at dose of 4 J/cm e2 ultraviolet-A radiation (patient); format: functional; how it was run: as §3
[16] = species: Homo sapiens; test: (§4) Number of treatments at dose of 6 J/cm e2 ultraviolet-A radiation; format: functional; how it was run: as §3
[17] = species: Homo sapiens; test: Number of treatments at dose of 8 J/cm e2 ultraviolet-A radiation; format: functional; how it was run: as §3
[18] = species: Homo sapiens; test: Pigmentation capacity at dose of 6 J/cm e2 ultraviolet-A radiation in patient; + = moderate; format: functional, organism-based; how it was run: as §3
[19] = species: Homo sapiens; test: Erythema induction by the compound at dose of 10 J/cm e2 ultraviolet-A radiation in patient; - = absent; format: functional, organism-based; how it was run: as §3
[20] = species: Homo sapiens; test: Erythema induction by the compound at dose of 4 J/cm e2 ultraviolet-A radiation in patient; - = absent; format: functional, organism-based; how it was run: as §3
[21] = species: Homo sapiens; test: Erythema induction by the compound at dose of 6 J/cm e2 ultraviolet-A radiation in patient; - = absent; format: functional, organism-based; how it was run: as §3
[22] = species: Homo sapiens; test: Erythema induction by the compound at dose of 8 J/cm e2 ultraviolet-A radiation in patient; - = absent; format: functional, organism-based; how it was run: as §3
[23] = species: Homo sapiens; test: Pigmentation capacity of 8-methoxypsoralen (8-MOP) for comparison at dose of 10 J/cm e2 ultraviolet-A radiation in patient; +=moderate; format: functional, organism-based; how it was run: as §3
[24] = species: Homo sapiens; test: Pigmentation capacity of 8-methoxypsoralen (8-MOP) for comparison at dose of 4 J/cm e2 ultraviolet-A radiation in patient; - = absent; format: functional, organism-based; how it was run: as §3
[25] = species: Homo sapiens; test: Pigmentation capacity of 8-methoxypsoralen (8-MOP) for comparison at dose of 6 J/cm e2 ultraviolet-A radiation in patient; + = moderate; format: functional, organism-based; how it was run: as §3
[26] = species: Homo sapiens; test: Pigmentation capacity of 8-methoxypsoralen (8-MOP) for comparison at dose of 8 J/cm e2 ultraviolet-A radiation in patient; +=moderate; format: functional, organism-based; how it was run: as §3
[27] = species: Homo sapiens; test: as §4; format: functional; how it was run: as §3; remark: listed apart in the source
[28] = Percentage of clearance of psoriatic lesions by the compound at dose of 10 J/cm e2 ultraviolet-A radiation; format: ADME, organism-based; settings: in vivo; how it was run: as §3
[29] = species: Homo sapiens; test: Erythema induction by 8-methoxypsoralen (8-MOP) for comparison at dose of 8 J/cm e2 ultraviolet-A radiation in patient, +=moderate; format: functional, organism-based; how it was run: as §3
[30] = Percentage of clearance of psoriatic lesions by the compound at dose of 9 J/cm e2 ultraviolet-A radiation; format: ADME, organism-based; settings: in vivo; how it was run: as §3
[31] = Percentage of clearance of psoriatic lesions by 8-methoxypsoralen (8-MOP) for comparison at dose of 9 J/cm e2 ultraviolet-A radiation; format: ADME, organism-based; settings: in vivo; how it was run: as §3
[32] = species: Homo sapiens; test: Number of treatments at dose of 9 J/cm e2 ultraviolet-A radiation; format: functional; how it was run: as §3
[33] = species: Homo sapiens; test: Pigmentation capacity at dose of 8 J/cm e2 ultraviolet-A radiation in patient; + = moderate; format: functional, organism-based; how it was run: as §3
[34] = species: Homo sapiens; test: Pigmentation capacity at dose of 9 J/cm e2 ultraviolet-A radiation in patient; + = moderate; format: functional, organism-based; how it was run: as §3
[35] = species: Homo sapiens; test: Erythema induction by the compound at dose of 9 J/cm e2 ultraviolet-A radiation in patient; - = absent; format: functional, organism-based; how it was run: as §3

K [1]: 2990
Activity [2]: 15.9
Activity [3]: 0.063
Rate constant [4]: 0.0523 min⁻¹
SMILES: Cc1cc(=O)oc2c1cc(C)c1occc12
ID50 [5]: 4e+18 quanta

SMILES: O=c1ccc2ccc3occc3c2o1 [ANGELICIN]
K [1]: 560
Activity [2]: 15.9
Activity [3]: 0.063
Rate constant [4]: 0.011 min⁻¹
ID50 [5]: 2.5e+19 quanta

Activity [6]: 0.048
K [7]: 925
Activity [2]: 20.8
Rate constant [4]: 0.036 min⁻¹
SMILES: Cc1cc2ccc(=O)oc2c2ccoc12
ID50 [5]: 2.63e+19 quanta

K [1]: 3310
Activity [2]: 22.2
Activity [3]: 0.045
Rate constant [4]: 0.0702 min⁻¹
SMILES: Cc1cc2c(o1)c(C)cc1c(C)cc(=O)oc12
ID50 [5]: 3.87e+18 quanta

Lesion_Clearance [8]: 95%
Lesion_Clearance [9]: 100%
Lesion_Clearance [10]: 100%
Lesion_Clearance [11]: 90%
Lesion_Clearance [12]: 80% and 85%
Lesion_Clearance [13]: 75%
K [1]: 10100
Activity [2]: 11
Activity [3]: 0.091
Rate constant [4]: 0.133 min⁻¹
Lesion_Clearance [28]: 90%
SMILES: Cc1cc(=O)oc2c1cc(C)c1occ(C)c12
Activity [14]: 15
Activity [15]: 11
Activity [16]: 9
Activity [17]: 11
Pigmentation capacity [18]: moderate
Erythema induction [19]: inactive
Erythema induction [20]: inactive
Erythema induction [21]: inactive
Erythema induction [22]: inactive
Pigmentation capacity [23]: moderate
Pigmentation capacity [24]: inactive
Pigmentation capacity [25]: moderate
Pigmentation capacity [26]: moderate
Activity [27]: 9
ID50 [5]: 6e+16 quanta
Erythema induction [29]: moderate

Lesion_Clearance [10]: 100%
Lesion_Clearance [30]: 90%
Lesion_Clearance [13]: 85%
Lesion_Clearance [31]: 70%
K [1]: 6300
Activity [2]: 16.4
Activity [3]: 0.061
Rate constant [4]: 0.099 min⁻¹
SMILES: Cc1cc2ccc(=O)oc2c2c(C)coc12
Activity [17]: 15
Activity [32]: 15
Pigmentation capacity [33]: moderate
Pigmentation capacity [34]: moderate
Erythema induction [22]: inactive
Erythema induction [35]: inactive
ID50 [5]: 2.2e+18 quanta

SMILES: Cc1c(C)c2occc2c2oc(=O)ccc12
ID50 [5]: 3e+19 quanta

K [1]: 736
Activity [2]: 7.81
Activity [3]: 0.128
Rate constant [4]: 0.031 min⁻¹
SMILES: COc1c2occc2cc2ccc(=O)oc12 [METHOXSALEN]
ID50 [5]: 1.38e+19 quanta

K [1]: 1980
Activity [2]: 12.8
Activity [3]: 0.078
Rate constant [4]: 0.03 min⁻¹
SMILES: Cc1cc2c(o1)c(C)cc1ccc(=O)oc12
ID50 [5]: 1.19e+19 quanta

K [1]: 3730
Activity [2]: 14.3
Activity [3]: 0.07
Rate constant [4]: 0.023 min⁻¹
SMILES: Cc1cc2c(o1)c(C)c(C)c1ccc(=O)oc12
ID50 [5]: 3e+19 quanta
